This excerpt belongs to a sample that is enriched for hits.
Mac1 fbg inh: CD11b/CD18-fibrinogen binding inhibition; actives 0.54% (n = 93,000); AID 1497; inhibition, % at 10 µM; K562 CD11b/CD18 adhesion to fibrinogen, ATPlite luminescence; Mn2+ added to activate the integrin;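 active means primary inhibition of 50% or more at 10 µM, then 40% or more on retest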
Target sequence (P05107 whole entry, looked up, other chains not shown): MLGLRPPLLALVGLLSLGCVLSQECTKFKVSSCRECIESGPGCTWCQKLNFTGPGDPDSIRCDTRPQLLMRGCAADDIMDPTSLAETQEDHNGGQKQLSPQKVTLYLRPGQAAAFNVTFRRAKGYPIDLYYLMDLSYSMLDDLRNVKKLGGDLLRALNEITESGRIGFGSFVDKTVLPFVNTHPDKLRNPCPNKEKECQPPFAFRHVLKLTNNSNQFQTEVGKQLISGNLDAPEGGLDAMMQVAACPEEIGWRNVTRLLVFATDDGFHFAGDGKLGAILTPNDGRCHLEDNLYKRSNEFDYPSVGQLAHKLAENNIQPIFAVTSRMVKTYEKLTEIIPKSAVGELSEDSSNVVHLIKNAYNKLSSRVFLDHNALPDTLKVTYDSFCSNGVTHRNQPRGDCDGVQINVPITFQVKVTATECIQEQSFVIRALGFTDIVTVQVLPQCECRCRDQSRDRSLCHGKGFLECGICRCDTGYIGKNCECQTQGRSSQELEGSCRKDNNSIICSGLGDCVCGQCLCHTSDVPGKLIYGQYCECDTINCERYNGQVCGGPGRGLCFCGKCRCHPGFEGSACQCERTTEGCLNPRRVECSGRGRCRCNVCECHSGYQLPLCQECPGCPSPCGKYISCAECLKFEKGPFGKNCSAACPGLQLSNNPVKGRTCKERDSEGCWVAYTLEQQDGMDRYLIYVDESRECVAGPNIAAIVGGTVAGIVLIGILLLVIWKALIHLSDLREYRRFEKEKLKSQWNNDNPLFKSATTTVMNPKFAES
tolC growth inh: blocks growth of E. coli BW25113 tolC mutant; OD615; growth inhibition, % at 10 µM (by protocol); actives 2.2% (n = 65,000); AID 573;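 active means growth inhibition at or above a cutoff equal to the mean over every tested compound plus 3 SD, cut at about 60% in these data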;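 further: growth measured after 20 h incubation at 37 °C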
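Material: E. coli BW25113 ΔtolC::kan, tolC deletion mutant strain. Measure: percent growth inhibition. Schedule: 37 °C, 20 h exposure. Doses: single-point testing at 10 µM. Signal: A615 absorbance measurement. Buffer or medium: kanamycin-containing LB broth (50 µg/mL).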
Phagocyt inh: inhibitors of macrophage phagocytosis; inhibition, % at 5 µM; actives 0.07% (n = 110,000); AID 1029; J774A.1 macrophage IgG-bead phagocytosis, imaging;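 active means inhibition above the mean of the plate negative controls plus 5 SD, cut at about 13% in these data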;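 further: phagocytic index as fraction of beads internalized from green versus red external bead signal; plate controls were DMSO negative control for no effect and cytochalasin-D positive control for full effect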
E coli WT exp: growth inhibitors of E. coli BW25113 wild type; actives 0.15% (n = 98,000); OD600 absorbance; AID 710; growth inhibition, % at 100 µM;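 active means growth inhibition above about 50% at one test dose, limit read from the data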;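 further: growth measured after 20 h incubation at 37 °C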
CD11b adhes enh: enhancers of human CD11b/CD18 binding to fibrinogen. activation, % at 10 µM. K562 CD11b/CD18 adhesion to fibrinogen, ATPlite luminescence. actives 0.07% (n = 93,000). P05107+P11215;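 active means 10 µM primary screen giving 50% or more activity, confirmed by 40% or more on retest at that dose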
Active calls of the source: *; . = no result given; + = active, no number; [ ] = remark or other dose.

SMILES	Mac1 fbg inh	tolC growth inh	Phagocyt inh	E coli WT exp	CD11b adhes enh
Cc1oc(-c2ccc(Cl)cc2)nc1CN1CCCC(C(=O)NCc2ccccn2)C1 (centres undefined)	-6	-5	0	-8	-3
O=C(CSc1n[nH]c(-c2ccncc2)n1)c1ccccc1	1	8	0	9	-3
Cc1ccc(C)c(S(=O)(=O)C(C#N)c2nc3ccccc3nc2N2CCOCC2)c1 (centres undefined)	95*	70*	0	1	-10
CCCC(C)C(=O)Nc1ccccc1C(=O)OCC (centres undefined)	-6	.	0	10	-2
COc1ccc(Cl)cc1NC(=O)Cc1c(F)cccc1Cl	.	.	3	.	.
Cc1nc([N+](=O)[O-])c(Br)n1CC(=O)c1ccc2ccccc2c1	-18	.	+	2	2
COc1ccc(-c2nnc(NC(=O)c3ccc(S(=O)(=O)N4CCc5ccccc5C4)cc3)o2)cc1	-10	94*	0	-13	-4
COc1ccccc1CNC(=O)c1ccc(OC(F)F)c(OC)c1	-4	.	5	.	11
O=C(NNC(=O)c1ccc([N+](=O)[O-])o1)c1ccccc1	-6	.	0	100*	6
Cc1cc(C)nc(NC(=O)c2ccc([N+](=O)[O-])o2)n1	.	.	-2	.	.
N#Cc1nc(COc2ccccc2)oc1N1CCCCC1	-3	12	0	-2	-5
Cc1nc2ccccn2c1C(=O)NNS(=O)(=O)c1ccc(C(C)(C)C)cc1	.	.	-3	.	.
CC(Oc1ccc(Cl)cc1)C(=O)NNC(=S)NC(=O)c1ccco1 (centres undefined)	.	.	3	.	.
CC1(C)Cc2c(sc3nnn(Cc4ccc(Cl)cc4)c(=O)c23)CO1	.	.	38*[artifact]	.	.
COc1ccc(C)cc1NC(=O)c1ccccc1NS(=O)(=O)c1cccc2cccnc12	10	.	-15	.	0
CN(Cc1ccccc1)Cc1nc2c(c(=O)n(C)c(=O)n2C)n1CCCc1ccccc1	-6	100*	.	-17	13
C=C(C)COc1ccc(-c2[nH]ncc2Oc2ccccc2OC)c(O)c1	39	100*	-1	17	-2
CC1CCCCN1C(=O)CSc1nc(C2CC2)nc2c1cnn2-c1ccccc1 (centres undefined)	69	67*	.	2	5
O=C(/C=C/c1ccncc1)c1ccc(NC(=O)c2ccccc2F)cc1	.	.	-4	.	.
Cc1ccc(SCC(=O)NC(=O)Nc2ccc3c(c2)OCCO3)c(C)c1	-11	.	-12	.	-3
CCCCOc1[nH]c2nc(-c3ccco3)n(Cc3ccco3)c(=N)c2c1C#N	-26	78*	0	-2	1
O=C(C1CC1)N1CCc2cc(S(=O)(=O)NCCC3=CCCCC3)ccc21	.	74*	.	8	.
COC(=O)c1sccc1NC(=O)c1ccc(Br)s1	0	.	0	-8	-5
O=C(COc1ccccc1)Nc1cccc(-c2nnc(-c3ccccc3)o2)c1	7	23	1	.	2
Cn1c(=O)c2c(nc(N3CCCCCC3)n2Cc2cccc3ccccc23)n(C)c1=O	-19	74*	0	-9	1
SMILES	Mac1 fbg inh	tolC growth inh	Phagocyt inh	E coli WT exp	CD11b adhes enh
Cc1c(-n2cc(C(=O)O)c(=O)c3cc(F)c(N4CCCC4)c(F)c32)c(=O)n(-c2ccccc2)n1C	-22	-29	0	.	1
Oc1cccc2ccc(Nc3ccccn3)nc12	42	2	2	100*	-4
O=C(Nc1nnc(-c2ccc(F)cc2)o1)c1ccco1	.	77*	.	.	.
O=C(N/N=C/c1ccc(-c2ccc(S(=O)(=O)Nc3ncccn3)cc2)o1)c1cc2ccccc2cc1O	-11	.	-1	2	53*
CC(/C=C/C=C/c1ccccc1)=N/NC(=O)CNc1ccccc1C	.	.	0	.	.
CCn1cc(C(=O)NCc2ccco2)c(=O)c2cc(F)c(N3CCN(C(=O)c4ccco4)CC3)cc21	18	14	3	90*	-3
Cc1ccc(OCC(=O)N2N=C(C(F)(F)F)CC2(O)C(C)(C)C)cc1C (centres undefined)	80*	.	.	0	-7
O=C(CNCCC1=CCCCC1)Nc1ccccc1N1CCCCC1	23	100*	1	10	-1
O=[N+]([O-])c1cc(Br)c(O)c(/C=N/Nc2nnnn2-c2cccc3ccccc23)c1	88*	.	0	19	-8
CSc1nc(-c2ccccc2)nc(N2CCN(C)CC2)c1C(C)=O	8	0	0	11	-2
O=C(Nc1cccc(-c2nnc(-c3ccccc3)o2)c1)c1ccc(Br)o1	7	84*	0	-12	16
O=C(CSc1ccc(-c2ccc(F)cc2)nn1)N1CCN(c2ccccc2)CC1	.	.	-8	.	.
CCN(CC)c1ccc(/C=C2\CCC(/C=C(\C#N)C(=O)Nc3ccccc3F)=C2N2CCOCC2)cc1	59	.	+[fluoresces]	.	9
CC(C)Sc1nc(NCc2ccco2)c2c3c(sc2n1)COC(C)(C)C3	5	65*	-1	3	-1
Cc1ccc(-c2nc3sc4c(c3c(=O)n2N)CC(C)(C)OC4)cc1	-16	.	-1	-5	-3
CC1=CC(C)(C)N(C(=O)c2ccc(F)cc2)c2cc3c(cc21)OCO3	32	87*	2	-3	-1
CC(C)Cn1c(CN(C)Cc2ccccc2)nc2c1c(=O)n(C)c(=O)n2C	6	2	-1	-1	-6
Cc1cc(Cl)cc(Cl)c1CNc1c([N+](=O)[O-])c(=O)oc2ccccc12	.	.	2	.	.
CC(C)CNC(=O)COc1cccc(C(=O)NCc2ccccc2)c1	.	.	-11	.	.
c1ccc(-c2ccccc2-c2nc(-c3cccnc3)no2)cc1	-7	98*	-3	4	1
COCCN(CCOC)S(=O)(=O)c1ccc(C(=O)Nc2nnc(C)o2)cc1	8	-17	2	-6	-1
Cc1ccc(OC(=O)C2c3ccccc3Oc3ccccc32)cc1C	.	.	-6	.	.
O=C(CSc1nc2ccc([N+](=O)[O-])cc2[nH]1)NC1CCCCC1	-7	.	-4	2	-3
O=C1c2ccccc2NC(c2ccc(Cl)cc2Cl)N1O (centres undefined)	-2	13	.	58*	-5
COc1ccccc1N(CC(O)COc1ccccc1C)S(=O)(=O)c1ccccc1 (centres undefined)	.	.	-2	.	.
SMILES	Mac1 fbg inh	tolC growth inh	Phagocyt inh	E coli WT exp	CD11b adhes enh
CCCCC1C2=C(CC(C)(C)CC2=O)OC2=C1C(=O)CC(C)(C)C2	-12	.	-9	.	2
Cc1ccc(S(=O)(=O)NCC(c2ccco2)N2CCOCC2)cc1 (centres undefined)	.	.	-3	.	.
O=C(c1ccc(CNS(=O)(=O)c2ccccc2)cc1)N1CCN(c2ccccn2)CC1	.	-8	.	6	.
CC1CCCCC1n1c(=S)[nH]c2ccccc2c1=O (centres undefined)	5	100*	-2	-2	-3
COc1ccc(-c2cc(-c3cc(F)ccc3O)[nH]n2)cc1OC	.	81*	.	3	.
CC(=O)Nc1ccc(N/C=C/C(=O)c2ccco2)cc1	8	-13	6	-10	-5
COc1cccc(S(=O)(=O)NCc2ccc(C(=O)Nc3ccc(Cl)cc3)cc2)c1	30	.	-3	.	-2
CC(C)Cn1c(N)c(C(=O)COC(=O)c2cc(-c3ccco3)nc3ccccc23)c(=O)n(C)c1=O	.	12	1	-4	.
CCOC(=O)C(=O)c1cn(C2OCC(OC(C)=O)C(OC(C)=O)C2OC(C)=O)c2ccccc12 (centres undefined)	.	.	-17	.	.
C=CCN=C1NN=C(c2cc(C)n(CCOC)c2C)CS1	.	.	-9	.	.
CS(=O)(=O)N1CCc2cc(-c3csc(NC(=O)Cc4cccs4)n3)ccc21	96	62*	5	-14	-7

Screening data as filed in PubChem.
